Results as given in article PMC3132207 (Journal of medicinal chemistry, 2011).

What was measured:
[1] = molecular target: heteromeric rod CNG channels consisting of CNGA1 and CNGB1 subunits (Bos taurus, UniProt Q00194+Q28181); assay type: cell-based; conditions: 20 µM blocker, Vm = +50 mV
chymotrypsin = chymotrypsin (Bos taurus, UniProt P00766); assay: In vitro hydrolysis by chymotrypsin; assay type: in vitro ADME; conditions: 50 µM compound, 37 °C
Procedure, shortened: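 Hydrolysis was followed by diode-array UV absorbance at the product peak wavelength, starting on compound addition. Runs were in triplicate. Enzyme activity was confirmed separately with 90 µM 4-nitrophenyl acetate in 0.1 M HEPES, pH 6.5, 37 °C, read at 404 nm for 10 min.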

proteinase K = proteinase K (Parengyodontium album, UniProt P06873); assay: In vitro hydrolysis by proteinase K; assay type: in vitro ADME, Engyodontium album; conditions: 50 µM compound, 37 °C
proteinase K, sequence (P06873 106-384): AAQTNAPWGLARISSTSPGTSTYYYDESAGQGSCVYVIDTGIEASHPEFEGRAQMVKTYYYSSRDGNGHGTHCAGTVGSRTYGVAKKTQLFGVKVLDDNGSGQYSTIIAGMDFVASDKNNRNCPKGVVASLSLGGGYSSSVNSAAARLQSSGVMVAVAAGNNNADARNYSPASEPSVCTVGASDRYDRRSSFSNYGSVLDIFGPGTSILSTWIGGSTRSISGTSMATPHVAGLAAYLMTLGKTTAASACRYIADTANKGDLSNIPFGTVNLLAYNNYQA

[2] = molecular target: butyrylcholinesterase purified from human blood serum (Homo sapiens, UniProt P06276); assay: In vitro hydrolysis by serum cholinesterase; assay type: in vitro ADME; conditions: even after 24 h incubations
butyrylcholinesterase purified from human blood serum, sequence (P06276 29-602): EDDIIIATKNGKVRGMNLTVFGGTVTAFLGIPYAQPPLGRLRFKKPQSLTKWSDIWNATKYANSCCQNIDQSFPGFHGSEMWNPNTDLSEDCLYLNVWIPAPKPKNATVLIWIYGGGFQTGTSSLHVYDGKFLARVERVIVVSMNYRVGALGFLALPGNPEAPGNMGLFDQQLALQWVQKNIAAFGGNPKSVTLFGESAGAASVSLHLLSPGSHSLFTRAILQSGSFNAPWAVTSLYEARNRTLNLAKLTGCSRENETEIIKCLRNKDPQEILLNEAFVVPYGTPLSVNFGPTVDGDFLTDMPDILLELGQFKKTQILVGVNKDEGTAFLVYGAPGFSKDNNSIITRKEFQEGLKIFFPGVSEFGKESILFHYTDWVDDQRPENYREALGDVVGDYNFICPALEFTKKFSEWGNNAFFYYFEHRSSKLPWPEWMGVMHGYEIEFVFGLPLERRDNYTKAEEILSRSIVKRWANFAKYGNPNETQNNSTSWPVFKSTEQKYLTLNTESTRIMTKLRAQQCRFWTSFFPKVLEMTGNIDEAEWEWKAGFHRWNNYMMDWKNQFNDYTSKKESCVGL

heteromeric rod CNG channels consisting of CNGA1 and CNGB1 subunits, sequence (Q00194 whole entry): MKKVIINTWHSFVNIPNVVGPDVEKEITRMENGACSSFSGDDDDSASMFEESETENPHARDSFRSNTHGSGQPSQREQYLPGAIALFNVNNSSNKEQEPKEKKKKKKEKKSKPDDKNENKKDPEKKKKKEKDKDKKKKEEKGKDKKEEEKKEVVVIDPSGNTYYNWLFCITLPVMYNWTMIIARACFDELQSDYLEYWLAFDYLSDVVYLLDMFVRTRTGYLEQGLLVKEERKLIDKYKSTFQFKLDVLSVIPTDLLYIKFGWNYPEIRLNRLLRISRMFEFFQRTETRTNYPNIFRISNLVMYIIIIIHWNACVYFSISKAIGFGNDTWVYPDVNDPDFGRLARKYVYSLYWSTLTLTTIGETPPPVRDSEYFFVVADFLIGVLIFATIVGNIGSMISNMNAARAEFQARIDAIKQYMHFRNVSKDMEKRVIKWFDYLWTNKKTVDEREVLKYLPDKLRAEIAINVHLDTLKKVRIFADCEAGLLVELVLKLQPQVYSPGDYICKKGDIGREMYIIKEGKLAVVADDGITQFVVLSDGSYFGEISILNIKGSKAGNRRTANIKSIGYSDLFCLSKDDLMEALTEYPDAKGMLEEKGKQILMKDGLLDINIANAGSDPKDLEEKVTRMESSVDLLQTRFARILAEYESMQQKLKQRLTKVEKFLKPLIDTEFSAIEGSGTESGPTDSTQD
heteromeric rod CNG channels consisting of CNGA1 and CNGB1 subunits, sequence (Q28181 whole entry): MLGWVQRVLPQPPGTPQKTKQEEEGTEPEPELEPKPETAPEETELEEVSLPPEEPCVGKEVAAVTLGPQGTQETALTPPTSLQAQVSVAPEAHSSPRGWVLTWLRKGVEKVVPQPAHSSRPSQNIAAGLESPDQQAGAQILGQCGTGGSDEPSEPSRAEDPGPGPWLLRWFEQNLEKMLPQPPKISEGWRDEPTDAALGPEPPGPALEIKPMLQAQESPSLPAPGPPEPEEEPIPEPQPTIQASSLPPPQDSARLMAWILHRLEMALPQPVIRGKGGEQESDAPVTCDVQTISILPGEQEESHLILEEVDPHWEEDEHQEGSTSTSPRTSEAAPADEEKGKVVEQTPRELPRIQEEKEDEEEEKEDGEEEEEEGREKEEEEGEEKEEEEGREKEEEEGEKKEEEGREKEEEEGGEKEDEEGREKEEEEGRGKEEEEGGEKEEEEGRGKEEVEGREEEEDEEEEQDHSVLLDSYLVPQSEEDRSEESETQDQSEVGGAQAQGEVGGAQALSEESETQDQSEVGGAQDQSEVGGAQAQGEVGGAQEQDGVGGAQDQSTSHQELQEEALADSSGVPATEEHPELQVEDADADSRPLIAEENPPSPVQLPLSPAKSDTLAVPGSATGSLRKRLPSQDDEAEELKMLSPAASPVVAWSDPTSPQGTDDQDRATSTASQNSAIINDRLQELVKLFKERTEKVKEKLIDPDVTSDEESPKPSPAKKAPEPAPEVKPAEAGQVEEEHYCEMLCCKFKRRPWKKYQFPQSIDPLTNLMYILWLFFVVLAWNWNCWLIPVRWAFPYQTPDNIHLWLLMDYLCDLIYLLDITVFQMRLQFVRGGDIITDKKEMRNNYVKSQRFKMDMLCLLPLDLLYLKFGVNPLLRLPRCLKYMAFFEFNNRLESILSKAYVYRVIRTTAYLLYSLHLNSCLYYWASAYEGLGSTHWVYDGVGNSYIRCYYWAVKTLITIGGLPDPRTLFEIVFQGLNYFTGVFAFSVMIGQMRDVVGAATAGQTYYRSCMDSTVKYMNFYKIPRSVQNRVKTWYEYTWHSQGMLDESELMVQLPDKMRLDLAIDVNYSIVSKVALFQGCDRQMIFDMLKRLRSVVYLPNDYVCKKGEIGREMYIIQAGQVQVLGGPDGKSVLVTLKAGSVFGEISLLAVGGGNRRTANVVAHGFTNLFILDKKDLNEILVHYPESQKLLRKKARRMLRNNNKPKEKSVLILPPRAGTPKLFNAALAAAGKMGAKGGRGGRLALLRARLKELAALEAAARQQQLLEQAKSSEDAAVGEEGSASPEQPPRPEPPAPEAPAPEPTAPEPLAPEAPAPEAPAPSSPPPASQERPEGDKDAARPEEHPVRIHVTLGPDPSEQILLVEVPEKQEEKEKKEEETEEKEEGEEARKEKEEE

SMILES | block of 2 mM cGMP-induced currents [1] | hydrolysis by chymotrypsin (chymotrypsin) | hydrolysis by proteinase K (proteinase K) | hydrolysis product detection by butyrylcholinesterase [2]
COc1ccc([C@H]2Sc3ccccc3N(CCN(C)C)C(=O)[C@H]2OC(C)=O)cc1 (relative stereo) [l-cis-diltiazem] | 74.2 ± 5.8% | – | – | –
CCCCNc1ccc(C(=O)NCCN(C)C)cc1 [Compound 6, 4-(Butylamino)-N-(2-(dimethylamino)ethyl)benzamide] | – | resistant | resistant | –
CCCCCCCCNc1ccc(C(=O)NCCN(C)C)cc1 [Compound 7, 4-(Octylamino)-N-(2-(dimethylamino)ethyl)benzamide] | – | resistant | resistant | –
CCCCNc1ccc(C(=S)NCCN(C)C)cc1 [Compound 8, 4-(Butylamino)-N-(2-(dimethylamino)ethyl)benzothioamide] | – | completely resistant | completely resistant | much too stable for our system to detect any hydrolysis product
CCCCCCCCNc1ccc(C(=S)NCCN(C)C)cc1 [Compound 9, 4-(Octylamino)-N-(2-(dimethylamino)ethyl)benzothioamide] | – | completely resistant | completely resistant | much too stable for our system to detect any hydrolysis product
